Screens (PubChem)
M4 antag = blocks acetylcholine activation of human M4 receptor | CHO-hM4 cells, ACh EC80, Fluo-8 calcium fluorescence | inhibition, % at 3 µM | 0.73% of 360,000 active | AID 624125;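 active means inhibition above its plate's cutoff, the mean inhibition of sample wells plus 3 SD, cut at about 27% in these data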;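 further: 0% = acetylcholine EC80 with DMSO and 100% = DMSO without agonist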
Target sequence (P08173 whole entry, looked up): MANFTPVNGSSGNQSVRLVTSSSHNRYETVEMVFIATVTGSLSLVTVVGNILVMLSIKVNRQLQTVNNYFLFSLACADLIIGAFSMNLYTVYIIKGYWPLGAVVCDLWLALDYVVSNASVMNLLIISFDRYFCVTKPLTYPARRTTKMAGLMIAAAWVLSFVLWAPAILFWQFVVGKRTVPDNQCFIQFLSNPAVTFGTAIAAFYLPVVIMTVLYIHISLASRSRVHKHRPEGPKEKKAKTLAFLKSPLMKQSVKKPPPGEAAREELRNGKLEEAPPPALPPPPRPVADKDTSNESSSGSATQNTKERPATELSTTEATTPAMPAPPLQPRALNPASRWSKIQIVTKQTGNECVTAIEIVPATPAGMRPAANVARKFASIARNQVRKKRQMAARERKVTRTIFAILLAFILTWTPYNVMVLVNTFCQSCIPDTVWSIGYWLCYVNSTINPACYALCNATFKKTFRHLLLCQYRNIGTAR
CHRM5 agonist = CHRM5 agonism in calcium assay; 0.19% of 360,000 active; activation, % at 3 µM; P08912; CHO-K1 hM5 cells, Fluo-8 calcium fluorescence; 0% DMSO wells, 100% maximal acetylcholine response; AID 624037;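 active means activation above the run's mean over test compounds plus 3 SD, cut at about 23% in these data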;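 further: signal is peak over basal fluorescence ratio across the kinetic read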
CHRM4 agonist = agonists of human muscarinic M4 receptor (CHRM4); P08173; activation, % at 3 µM; 0.14% of 360,000 active; CHO-K1 hM4/Gqi5, Fluo-8 calcium fluorescence; vehicle 0%, full acetylcholine response 100%;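 active means activation above the run mean over all test wells plus 3 SD, cut at about 32% in these data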;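 further: peak over basal fluorescence ratio per well then scaled between controls; 0% = DMSO wells and 100% = acetylcholine at EC100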
M4 PAM = potentiates acetylcholine response at human M4 receptor. CHO-K1 hM4/Gqi5, Fluo-8 calcium fluorescence, ACh EC20; 0% = ACh EC20, 100% = maximal ACh. 0.4% of 360,000 active. activation, % at 3 µM. AID 624126;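 active means activation above its plate's cutoff, the mean activation of sample wells plus 3 SD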
M5 PAM = CHRM5 positive allosteric modulation | 0.3% of 360,000 active | CHO-K1 hM5, Fluo-8 calcium, ACh EC20 PAM; 0% = ACh EC20, 100% = ACh EC100 | activation, % at 3 µM | P08912;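 active means activation above the run cutoff, the mean activation of all test compounds plus 3 SD, cut at about 18% in these data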
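Assay system: CHO-K1 hM5 cells / Incubation: Fluo-8 loading 80 min at 37 °C plus 30 min room temperature / Technique: Fluo-8 calcium dye fluorescence, kinetic read / Repeats: single replicate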
M5 antag = antagonists of human muscarinic M5 receptor (CHRM5); CHO-hM5 cells, Fluo-8 calcium fluorescence, ACh EC80; inhibition, % at 3 µM; 0.59% of 360,000 active; AID 624040;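 active means inhibition above a per-plate cutoff, the mean of that plate's test compounds plus 3 SD, cut at about 27% in these data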;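 further: 0% = acetylcholine EC80 with DMSO and 100% = DMSO without agonist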
* = called active by the depositor. Most compounds without a hit are left out; they make up all but 1.9% or so of the library.

SMILES | M4 antag | CHRM5 agonist | CHRM4 agonist | M4 PAM | M5 PAM | M5 antag
NC(Cc1ccc(C(F)(F)F)cc1)c1csc(Nc2ncccn2)n1 (stereo unspecified) | -7.2 | 7.6 | 13.0 | -3.7 | -1.0 | -2.2
CCCOc1ccc(C(C(=O)OCCN(CC)CC)c2ccccc2)cc1 (stereo unspecified) | 18.1 | -10.4 | 5.9 | -13.7 | -15.4 | 55.2*
Cn1c(C(=O)OC(C(=O)NC2CCCCC2)c2cccnc2)cc2sccc21 (stereo unspecified) | -3.8 | -7.8 | 2.3 | 4.2 | -4.6 | 40.7*
O=C(c1cccs1)n1cc(C(=S)N2CCOCC2)c2ccccc21 | 7.4 | -3.2 | 0.7 | -5.2 | -2.5 | 3.1
C=CC(=O)N=c1sc2ccccc2n1-c1ccccc1 | -5.7 | -2.1 | 3.1 | -7.3 | -12.2 | -3.6
CC(C)n1cc(/C(N)=N/O)c(=O)n(Cc2ccccc2)c1=O | 21.6 | 4.4 | 5.8 | 13.1* | 38.5* | 15.8
CCSc1nnc(NC(=O)c2ccc(F)c(S(=O)(=O)N3CCOCC3)c2)s1 | 1.7 | -0.6 | 0.7 | 0.3 | 2.1 | 4.9
COc1ccc(NC(=S)NCCc2ccc(S(N)(=O)=O)cc2)c(OC)c1 | 3.1 | 0.0 | 17.0 | -11.4 | -20.2 | 27.1*
CCCn1c(N)c(N(CCOC)C(=O)CSCC(=O)Nc2ccc(OC)cc2)c(=O)[nH]c1=O | -1.4 | 3.3 | 1.9 | 2.7 | 1.0 | 0.0
O=[N+]([O-])c1cc2c(c([N+](=O)[O-])c1)Nc1ccccc1O2 | 1.2 | 6.5 | 15.4 | -2.7 | -4.7 | 7.1
O=C(NC1CCCCC1)C1c2ccccc2OCC(=O)N1Cc1cccnc1 (stereo unspecified) | 3.5 | 0.2 | 1.3 | 4.4 | 0.6 | -3.7
CCOC(=O)N1CCN(C(=O)c2ccc3nc(N4CCC(C)CC4)sc3c2)CC1 | -2.2 | 3.4 | 2.3 | 15.7* | 3.8 | -2.3
NC(Cc1ccc(C(F)(F)F)cc1)c1csc(NC(=O)NCCc2ccccc2)n1 (stereo unspecified) | 41.3* | 4.2 | 39.3* | -7.8 | 4.2 | 3.7
O=C(COC(=O)C1(c2ccccc2F)CCCC1)NC1CCS(=O)(=O)C1 (stereo unspecified) | -15.6 | 1.5 | 1.4 | 24.3* | 1.2 | -7.6
Cc1c(C(=O)O)sc(=S)n1-c1ccccc1 | -4.8 | -0.1 | 1.8 | 19.7* | -0.6 | 10.6
CCN(CC)C(=O)C1CCN(Cc2ccc(Br)cc2)CC1 | 31.7* | -3.3 | 1.9 | 23.2 | 10.5 | 0.5
CCOC(=O)N1CCN(C(=O)c2ccc3c(c2)NC(=O)C(N2CCOCC2)S3)CC1 (stereo unspecified) | -16.3 | -2.4 | 2.2 | 12.3 | 19.0* | 1.9
COc1ccccc1-c1nnc(NC(=O)CSc2nncn2C)s1 | 7.9 | -0.9 | 1.4 | -3.6 | -0.8 | 1.0
CN(CC#CC(O)(c1ccccc1)c1ccccc1)C(C)(C)C | 92.1* | -19.8 | 1.1 | -16.3 | -35.4 | 76.7*
C[C@H]1Cn2cnc(C(=O)Nc3ccccc3)c2C(=O)N1 | -0.8 | -0.9 | -1.1 | 5.6 | 0.1 | 0.6
CC(C)COc1cccc(C(=O)N(CC(=O)Nc2ccccc2C(F)(F)F)Cc2ccco2)c1 | -9.3 | -1.9 | 0.7 | 16.5 | -3.9 | 14.6
O=C(c1cc(C2CCCCN2S(=O)(=O)c2ccc(F)cc2F)on1)N1CCOCC1 (stereo unspecified) | -9.6 | -3.8 | 1.7 | -0.3 | 1.9 | 5.9
CCNC(=O)C1CCCN(C(=O)c2ccc(C(=O)OC)cc2)CC1 (stereo unspecified) | -2.4 | 0.3 | 0.1 | 3.7 | 4.5 | -8.9
CCCCNc1c(-c2ccc(OC)c(SC3CCCCC3)c2)nc2cc(C)ccn12 | 28.6* | -7.8 | 7.4 | -12.1 | -13.1 | 14.6
CCCCNC(=O)c1nc(C2CCN(S(=O)(=O)c3ccc(S(C)(=O)=O)cc3)CC2)oc1-c1ccccc1 | 11.3 | -4.2 | 14.4 | -18.2 | -19.3 | 29.9*
SMILES | M4 antag | CHRM5 agonist | CHRM4 agonist | M4 PAM | M5 PAM | M5 antag
COc1ccccc1CNc1nc(NCc2cccc(OC)c2OC)c2sccc2n1 | 21.5 | 2.4 | 15.8 | -12.1 | -20.0 | 31.1*
Cc1[nH]c2ccccc2c1/C=N/Nc1ccc([N+](=O)[O-])cc1 | 13.4 | 15.2 | 16.4 | -7.1 | -8.8 | 31.4*
COc1cc2c(cc1OC)C(c1cccc(Br)c1)NC(=O)C2 (stereo unspecified) | 5.1 | 11.3 | 0.7 | -9.2 | 24.0* | -12.0
CN1CCN(CCCN2c3ccccc3Sc3ccc(Cl)cc32)CC1 | 3.6 | 0.3 | 6.7 | -16.8 | -17.0 | 9.1
COc1cccc(N2CCN(c3ncnc4c3cnn4-c3ccc(C)cc3C)CC2)c1 | 46.5* | 6.8 | 25.7 | -11.1 | -23.6 | 46.7*
Cc1csc(N=Nc2ccc(N(C)C)cc2)[n+]1[O-] | -4.2 | 0.4 | -1.1 | 2.9 | -3.9 | 1.5
CCn1c(Cc2ccccc2)n[nH]c1=S | 0.7 | -9.9 | 0.8 | -3.4 | 7.4 | -5.2
Cc1ccc(NC(=O)c2sc3nc(C)cc(C)c3c2N)cc1 | -21.2 | -9.2 | 3.6 | 15.6* | -2.3 | 3.7
CC[C@H](C)Cc1cn([C@@H](CCCN=C(NC(=O)OC(C)(C)C)NC(=O)OC(C)(C)C)C(=O)NCCCCCCCCCCC(=O)N2CCN(C(=O)OC(C)(C)C)CC2)nn1 | 35.7* | -10.8 | 1.2 | -13.8 | -5.5 | 6.2
COc1cc(/C=C2\SC(=S)N(Nc3ccccc3)C2=O)ccc1O | 27.4* | 29.3* | 45.2* | -21.8 | -11.2 | 28.6*
O=[N+]([O-])c1ccc(Nc2ccccc2)c2nonc12 | -7.8 | 6.6 | 20.6 | -11.2 | -8.4 | -0.7
Cc1cccn2c(=O)c(/C=C(\C#N)C(=O)NCc3ccco3)c(N3CCCC(C)C3)nc12 (stereo unspecified) | 13.3 | 0.0 | 0.4 | 2.7 | -4.7 | 6.8
Cc1c(Cl)cccc1NC(=S)N(CCCN1CCOCC1)Cc1cccs1 | 56.5* | -5.3 | 2.0 | -38.6 | -16.5 | 2.6
Cc1cc(NC(=O)CCSc2ccccc2)no1 | -14.3 | -4.8 | 2.5 | 15.7 | 3.5 | -2.1
O=C(CSc1ccc(-c2ccccn2)nn1)Nc1ccc(F)c(F)c1 | -7.5 | 0.6 | 6.3 | -2.0 | -5.0 | 1.0
COC(=O)c1ccc(CN2CCC(Oc3cccc(C(=O)N4CCCC4)c3)CC2)cc1 | 94.9* | -6.8 | 3.8 | -15.6 | -16.1 | 80.4*
CN1CCCN(C(c2ccccc2)c2ccc(Cl)cc2)CC1 (stereo unspecified) | 82.9* | 2.4 | 9.0 | -18.9 | -18.9 | 99.2*
